In the M2OR odorant receptor database:

Key:
Settings in all cases: stereoisomer not certain
UniProt Q8VFP5 = target: T1, UniProt Q8VFP5
T1 sequence (whole entry): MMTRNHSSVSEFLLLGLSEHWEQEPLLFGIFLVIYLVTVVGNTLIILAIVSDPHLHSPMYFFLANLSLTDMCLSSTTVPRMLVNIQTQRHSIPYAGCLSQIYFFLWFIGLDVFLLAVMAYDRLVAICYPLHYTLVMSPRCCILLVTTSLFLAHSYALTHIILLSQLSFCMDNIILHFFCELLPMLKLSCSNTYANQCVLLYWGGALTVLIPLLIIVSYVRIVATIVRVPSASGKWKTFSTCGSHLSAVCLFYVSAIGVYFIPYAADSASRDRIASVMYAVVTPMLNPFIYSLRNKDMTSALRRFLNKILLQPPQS
Method in brief: (§1)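 Whether a receptor–molecule pair is responsive (active) rests on the original authors' judgment that its measured signal was statistically different from baseline. Pairs without that judgment are non-responsive (inactive). Sources used varied assay methods, commonly transient luciferase assays in mammalian cell lines.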

UniProt Q8VFZ6 = target: T2, UniProt Q8VFZ6
T2 sequence (whole entry): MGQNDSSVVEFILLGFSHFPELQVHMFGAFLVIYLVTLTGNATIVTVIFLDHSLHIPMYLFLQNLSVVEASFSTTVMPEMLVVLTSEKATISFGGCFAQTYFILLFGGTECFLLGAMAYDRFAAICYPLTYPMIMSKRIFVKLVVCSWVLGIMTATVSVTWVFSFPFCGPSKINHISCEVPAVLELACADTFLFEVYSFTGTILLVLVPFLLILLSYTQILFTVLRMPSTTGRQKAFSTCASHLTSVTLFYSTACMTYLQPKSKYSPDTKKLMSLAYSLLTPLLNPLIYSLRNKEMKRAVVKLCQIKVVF
Method in brief: as §1

UniProt Q8VG01 = target: T3, UniProt Q8VG01
T3 sequence (whole entry): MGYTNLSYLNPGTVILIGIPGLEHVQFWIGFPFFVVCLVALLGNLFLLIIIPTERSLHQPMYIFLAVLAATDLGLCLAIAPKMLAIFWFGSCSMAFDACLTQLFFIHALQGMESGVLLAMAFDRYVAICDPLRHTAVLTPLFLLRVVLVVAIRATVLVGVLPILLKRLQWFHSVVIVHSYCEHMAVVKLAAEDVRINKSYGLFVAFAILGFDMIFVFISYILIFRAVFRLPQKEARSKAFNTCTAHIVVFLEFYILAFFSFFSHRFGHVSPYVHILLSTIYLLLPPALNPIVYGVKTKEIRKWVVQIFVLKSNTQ
Method in brief: as §1

UniProt Q8VG22 = target: T4, UniProt Q8VG22
T4 sequence (whole entry): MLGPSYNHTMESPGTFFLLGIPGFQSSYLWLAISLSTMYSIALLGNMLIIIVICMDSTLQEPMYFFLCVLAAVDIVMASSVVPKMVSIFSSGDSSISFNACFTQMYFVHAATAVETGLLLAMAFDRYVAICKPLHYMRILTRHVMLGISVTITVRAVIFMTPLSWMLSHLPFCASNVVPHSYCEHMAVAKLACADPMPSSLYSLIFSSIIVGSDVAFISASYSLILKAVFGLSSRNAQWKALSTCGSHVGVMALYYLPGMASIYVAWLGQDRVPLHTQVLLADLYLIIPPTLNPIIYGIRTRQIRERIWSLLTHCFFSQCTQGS
Method in brief: as §1

UniProt Q8VFQ6 = target: UniProt Q8VFQ6
UniProt Q8VFQ6, sequence (Q8VFQ6 as listed by the source): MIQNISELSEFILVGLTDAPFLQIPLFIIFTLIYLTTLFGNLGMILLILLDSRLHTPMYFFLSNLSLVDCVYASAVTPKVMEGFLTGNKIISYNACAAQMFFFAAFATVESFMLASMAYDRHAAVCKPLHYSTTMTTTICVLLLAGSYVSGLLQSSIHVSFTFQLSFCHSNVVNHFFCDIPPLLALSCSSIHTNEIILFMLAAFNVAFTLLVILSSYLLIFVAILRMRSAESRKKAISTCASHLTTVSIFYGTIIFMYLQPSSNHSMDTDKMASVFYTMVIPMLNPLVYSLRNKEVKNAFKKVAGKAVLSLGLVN
Method in brief: as §1

UniProt Q8VG26 = target: UniProt Q8VG26
UniProt Q8VG26, sequence (Q8VG26 as listed by the source): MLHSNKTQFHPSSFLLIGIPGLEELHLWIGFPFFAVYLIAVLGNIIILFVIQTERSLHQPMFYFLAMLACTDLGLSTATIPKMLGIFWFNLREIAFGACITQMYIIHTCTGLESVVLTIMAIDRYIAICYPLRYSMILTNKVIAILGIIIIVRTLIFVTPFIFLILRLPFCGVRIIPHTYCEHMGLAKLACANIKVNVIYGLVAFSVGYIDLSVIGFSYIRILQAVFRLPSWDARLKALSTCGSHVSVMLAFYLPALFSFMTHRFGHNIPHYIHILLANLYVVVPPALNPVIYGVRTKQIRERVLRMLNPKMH
Method in brief: as §1
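Further: active if original authors judged signal statistically different from baseline.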

SMILES | odorant receptor agonist call (UniProt Q8VFP5) | odorant receptor agonist call (UniProt Q8VFZ6) | odorant receptor agonist call (UniProt Q8VG01) | odorant receptor agonist call (UniProt Q8VG22) | odorant receptor agonist call (UniProt Q8VFQ6) | odorant receptor agonist call (UniProt Q8VG26)
CC(=O)OCc1ccccc1 | inactive | inactive | inactive | active |  | 
CCCCCCCCCC(=O)[O-].[H+] | inactive | inactive | inactive | inactive |  | 
COc1cc(C(=O)O)ccc1O | inactive | inactive | inactive | inactive |  | 
C=C(C)C1CCC(C)C(=O)C1 (centres undefined) | inactive | inactive | inactive | active |  | 
O=C1Cc2ccccc2O1 | inactive | inactive | inactive | active |  | 
CCCCCC1=C(C)CCC1=O | inactive | inactive | inactive | active |  | 
CCCCCCOC(C)=O | inactive | inactive | inactive | inactive |  | 
CC(=O)Oc1ccccc1 | inactive | inactive | inactive | active |  | 
CC(C)=CCCC(C)=CCO | inactive | active | inactive | inactive |  | 
CCCCCCCCS | inactive | inactive | inactive | inactive |  | 
CCCCCCCCCS | inactive | active | inactive | inactive |  | 
CCCCC(C)=O | inactive | inactive | inactive | inactive |  | 
O=C1CCOc2ccccc21 | inactive | inactive | inactive | active | inactive | 
CCCCCCC(C)=O | inactive | inactive | inactive | inactive |  | 
CCCCC(=O)CC | inactive | inactive | inactive | inactive |  | 
CCCCOC=O | inactive | inactive | inactive | inactive |  | 
CC(C)=CCCC(C)CCO (centres undefined) | inactive | inactive | inactive | inactive |  | 
CCCCC(=O)O | inactive | inactive | inactive | inactive |  | inactive
CCCCCOC(=O)CCCCC | inactive | inactive | inactive | inactive |  | 
CCCCCCCCCCO | inactive | inactive | inactive | inactive |  | 
CCCCCC=O | inactive | inactive | inactive | inactive |  | 
CCCCCCCC(C)=O | inactive | inactive | inactive | inactive |  | 
c1ccccc1 | inactive | inactive | inactive | inactive |  | 

SMILES | odorant receptor agonist call (UniProt Q8VFP5) | odorant receptor agonist call (UniProt Q8VFZ6) | odorant receptor agonist call (UniProt Q8VG01) | odorant receptor agonist call (UniProt Q8VG22) | odorant receptor agonist call (UniProt Q8VFQ6) | odorant receptor agonist call (UniProt Q8VG26)
CC(=O)OCC=C(C)C | inactive | inactive | inactive | inactive |  | 
CC12CCC(CC1=O)C2(C)C (centres undefined) | inactive | inactive | inactive | inactive |  | 
O=C(c1ccccc1)c1ccccc1 | inactive | inactive | inactive | inactive |  | 
CCC(=O)O | inactive | inactive | inactive | inactive |  | 
CCCCCCCO | inactive | inactive | inactive | active |  | inactive
CCOC(=O)C(C)C | inactive | inactive | inactive | inactive |  | 
CCCCCC(=O)CC | inactive | inactive | inactive | inactive |  | 
CCCC(=O)C(C)=O | inactive | inactive | inactive | active |  | 
C=CCOC(=O)CCCCCC | inactive | inactive | inactive | inactive |  | 
CCC(=O)C(=O)CC | inactive | inactive | inactive | active |  | 
CCCCCCCCC(=O)O | inactive | inactive | inactive | inactive |  | inactive
COc1nccnc1C(C)C | inactive |  | inactive |  |  | 
COC(OC)c1ccccc1 | inactive |  | inactive |  |  | 
C=CC(C)=CCC=C(C)CCC=C(C)C | inactive |  | inactive |  |  | 
C1CCOC1 | inactive |  | inactive |  |  | 
CCc1occc(=O)c1O | inactive |  | inactive |  |  | 
CSSSC | inactive |  | inactive |  |  | 
CC(=O)OCCc1ccccc1 | inactive |  | inactive |  |  | 
CCC=CCCC=CC=O | inactive |  | inactive |  |  | 
CCOC(=O)C(C)CC (centres undefined) | inactive |  | inactive |  |  | 
CCC(C)c1nccnc1OC (centres undefined) | inactive |  | inactive |  |  | 
CSSCc1ccco1 | inactive |  | inactive |  |  | 
CCN(CC)CC | inactive |  | inactive |  |  | 
